Legend:
[1] = Growth inhibition of human HBC4 cells measured after 48 hrs by sulforhodamine B assay; format: functional
Procedure, shortened: (§1)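 Panel of 39 human cancer cell lines tested at the Japanese Foundation for Cancer Research. Five concentrations per compound, spanning 10⁻¹¹–10⁻⁷ M, 10⁻¹⁰–10⁻⁶ M or 10⁻⁸–10⁻⁴ M, were used to build dose-response curves. GI₅₀ is the concentration giving 50% growth inhibition relative to control.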

[2] = test system: KM12; experiment: Growth inhibition of human KM12 cells measured after 48 hrs by sulforhodamine B assay; format: functional; procedure, shortened: as §1
[3] = test system: U-251; experiment: Growth inhibition of human U-251 cells measured after 48 hrs by sulforhodamine B assay; format: functional; procedure, shortened: as §1
[4] = test system: SNB-75; experiment: Growth inhibition of human SNB-75 cells measured after 48 hrs by sulforhodamine B assay; format: functional; procedure, shortened: as §1
[5] = test system: LOX IMVI; experiment: Growth inhibition of human LOX IMVI cells measured after 48 hrs by sulforhodamine B assay; format: functional; procedure, shortened: as §1
[6] = test system: SF-539; experiment: Growth inhibition of human SF-539 cells measured after 48 hrs by sulforhodamine B assay; format: functional; procedure, shortened: as §1
[7] = test system: SF-295; experiment: Growth inhibition of human SF-295 cells measured after 48 hrs by sulforhodamine B assay; format: functional; procedure, shortened: as §1
[8] = test system: St-4; experiment: Growth inhibition of human St-4 cells measured after 48 hrs by sulforhodamine B assay; format: functional; procedure, shortened: as §1
[9] = test system: SK-OV-3; experiment: Growth inhibition of human SK-OV-3 cells measured after 48 hrs by sulforhodamine B assay; format: functional; procedure, shortened: as §1
[10] = test system: PC-3; experiment: Growth inhibition of human PC-3 cells measured after 48 hrs by sulforhodamine B assay; format: functional; procedure, shortened: as §1
[11] = test system: SNB-78; experiment: Growth inhibition of human SNB-78 cells measured after 48 hrs by sulforhodamine B assay; format: functional; procedure, shortened: as §1
[12] = test system: ACHN; experiment: Growth inhibition of human ACHN cells measured after 48 hrs by sulforhodamine B assay; format: functional; procedure, shortened: as §1
[13] = test system: RXF 631; experiment: Growth inhibition of human RXF 631 cells measured after 48 hrs by sulforhodamine B assay; format: functional; procedure, shortened: as §1
[14] = test system: DU-145; experiment: Growth inhibition of human DU-145 cells measured after 48 hrs by sulforhodamine B assay; format: functional; procedure, shortened: as §1
[15] = test system: MKN-7; experiment: Growth inhibition of human MKN-7 cells measured after 48 hrs by sulforhodamine B assay; format: functional; procedure, shortened: as §1
[16] = test system: OVCAR-3; experiment: Growth inhibition of human OVCAR-3 cells measured after 48 hrs by sulforhodamine B assay; format: functional; procedure, shortened: as §1
[17] = test system: NCI-H460; experiment: Growth inhibition of human NCI-H460 cells measured after 48 hrs by sulforhodamine B assay; format: functional; procedure, shortened: as §1
[18] = test system: HCC 2998; experiment: Growth inhibition of human HCC 2998 cells measured after 48 hrs by sulforhodamine B assay; format: functional; procedure, shortened: as §1
[19] = test system: MKN-28; experiment: Growth inhibition of human MKN-28 cells measured after 48 hrs by sulforhodamine B assay; format: functional; procedure, shortened: as §1
[20] = test system: MKN-74; experiment: Growth inhibition of human MKN-74 cells measured after 48 hrs by sulforhodamine B assay; format: functional; procedure, shortened: as §1
[21] = test system: HT-29; experiment: Growth inhibition of human HT-29 cells measured after 48 hrs by sulforhodamine B assay; format: functional; procedure, shortened: as §1
[22] = test system: HCT-116; experiment: Growth inhibition of human HCT-116 cells measured after 48 hrs by sulforhodamine B assay; format: functional; procedure, shortened: as §1
[23] = target: T1, Protein deacetylase HDAC6 (Mus musculus, UniProt Q9Z2V5); experiment: Inhibition of mouse HDAC6 expressed in 293T cells using Ac-KGLGK(Ac)-MCA as substrate incubated for 30 mins in presence of 0.1 mM DTT by fluorescence plate reader assay; design: species or system HEK293T
T1 sequence (Q9Z2V5 whole entry): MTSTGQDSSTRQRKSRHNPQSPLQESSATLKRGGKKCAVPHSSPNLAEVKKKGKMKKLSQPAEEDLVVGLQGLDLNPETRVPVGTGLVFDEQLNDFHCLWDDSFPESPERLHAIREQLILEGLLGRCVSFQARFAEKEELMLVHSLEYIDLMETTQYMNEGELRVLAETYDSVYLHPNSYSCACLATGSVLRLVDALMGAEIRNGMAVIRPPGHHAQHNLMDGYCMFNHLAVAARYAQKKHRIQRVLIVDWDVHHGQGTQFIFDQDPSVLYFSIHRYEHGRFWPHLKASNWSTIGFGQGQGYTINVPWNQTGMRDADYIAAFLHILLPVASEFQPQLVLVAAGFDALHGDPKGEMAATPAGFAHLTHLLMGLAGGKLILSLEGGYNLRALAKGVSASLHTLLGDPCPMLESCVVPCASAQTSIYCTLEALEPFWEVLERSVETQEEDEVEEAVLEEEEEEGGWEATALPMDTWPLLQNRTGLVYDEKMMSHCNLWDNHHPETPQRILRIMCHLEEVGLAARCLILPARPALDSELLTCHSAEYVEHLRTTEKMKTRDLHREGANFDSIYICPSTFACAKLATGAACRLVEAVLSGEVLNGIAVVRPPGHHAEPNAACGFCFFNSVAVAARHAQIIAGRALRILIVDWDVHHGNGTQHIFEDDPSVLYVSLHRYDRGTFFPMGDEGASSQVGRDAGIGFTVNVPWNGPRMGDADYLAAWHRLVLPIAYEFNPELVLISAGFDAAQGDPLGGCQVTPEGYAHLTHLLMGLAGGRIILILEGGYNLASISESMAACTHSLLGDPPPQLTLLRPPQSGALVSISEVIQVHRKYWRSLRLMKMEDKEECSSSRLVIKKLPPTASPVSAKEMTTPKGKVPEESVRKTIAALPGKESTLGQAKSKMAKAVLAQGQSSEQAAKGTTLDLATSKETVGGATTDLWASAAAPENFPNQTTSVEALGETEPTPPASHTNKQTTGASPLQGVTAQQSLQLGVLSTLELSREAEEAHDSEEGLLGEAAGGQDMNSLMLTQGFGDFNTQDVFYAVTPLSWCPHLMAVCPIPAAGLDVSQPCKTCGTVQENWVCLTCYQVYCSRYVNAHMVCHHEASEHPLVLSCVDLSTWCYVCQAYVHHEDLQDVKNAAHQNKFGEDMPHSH
Procedure, shortened: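 HDAC enzyme assay run in the presence of 0.1 mM dithiothreitol (DTT); IC₅₀ determined.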

[24] = test system: NCI-H522; experiment: Growth inhibition of human NCI-H522 cells measured after 48 hrs by sulforhodamine B assay; format: functional; procedure, shortened: as §1
[25] = Growth inhibition of human HBC5 cells measured after 48 hrs by sulforhodamine B assay; format: functional; procedure, shortened: as §1
[26] = test system: HCT-15; experiment: Growth inhibition of human HCT-15 cells measured after 48 hrs by sulforhodamine B assay; format: functional; procedure, shortened: as §1
[27] = test system: OVCAR-5; experiment: Growth inhibition of human OVCAR-5 cells measured after 48 hrs by sulforhodamine B assay; format: functional; procedure, shortened: as §1
[28] = test system: OVCAR-4; experiment: Growth inhibition of human OVCAR-4 cells measured after 48 hrs by sulforhodamine B assay; format: functional; procedure, shortened: as §1
[29] = test system: DMS-114; experiment: Growth inhibition of human DMS-114 cells measured after 48 hrs by sulforhodamine B assay; format: functional; procedure, shortened: as §1
[30] = Growth inhibition of human BSY1 cells measured after 48 hrs by sulforhodamine B assay; format: functional; conditions: BSY-1; procedure, shortened: as §1
[31] = test system: MKN-1; experiment: Growth inhibition of human MKN-1 cells measured after 48 hrs by sulforhodamine B assay; format: functional; procedure, shortened: as §1
[32] = test system: NCI-H226; experiment: Growth inhibition of human NCI-H226 cells measured after 48 hrs by sulforhodamine B assay; format: functional; procedure, shortened: as §1
[33] = test system: A549; experiment: Growth inhibition of human A549 cells measured after 48 hrs by sulforhodamine B assay; format: functional; procedure, shortened: as §1
[34] = test system: OVCAR-8; experiment: Growth inhibition of human OVCAR-8 cells measured after 48 hrs by sulforhodamine B assay; format: functional; procedure, shortened: as §1
[35] = test system: MDA-MB-231; experiment: Growth inhibition of human MDA-MB-231 cells measured after 48 hrs by sulforhodamine B assay; format: functional; procedure, shortened: as §1
[36] = test system: MKN-45; experiment: Growth inhibition of human MKN-45 cells measured after 48 hrs by sulforhodamine B assay; format: functional; procedure, shortened: as §1
[37] = test system: SF-268; experiment: Growth inhibition of human SF-268 cells measured after 48 hrs by sulforhodamine B assay; format: functional; procedure, shortened: as §1
[38] = test system: NCI-H23; experiment: Growth inhibition of human NCI-H23 cells measured after 48 hrs by sulforhodamine B assay; format: functional; procedure, shortened: as §1
[39] = test system: DMS-273; experiment: Growth inhibition of human DMS-273 cells measured after 48 hrs by sulforhodamine B assay; format: functional; procedure, shortened: as §1
[40] = Selectivity index, ratio of IC50 for mouse HDAC6 expressed in 293T cells to IC50 for human HDAC1 expressed in 293T cells using Ac-KGLGK(Ac)-MCA as substrate incubated for 30 mins in presence of 0.1 mM DTT by fluorescence plate reader assay; conditions: 0.5 h
Procedure, shortened: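 Ratio of HDAC6 IC₅₀ to HDAC1 IC₅₀, taken as selectivity for class I HDAC1 over class II HDAC6. Both enzyme assays were run in the presence of 0.1 mM DTT.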

[41] = target: Histone deacetylase 1 (Homo sapiens, UniProt Q13547); experiment: Inhibition of human HDAC1 expressed in 293T cells using Ac-KGLGK(Ac)-MCA as substrate incubated for 30 mins in presence of 0.1 mM DTT by fluorescence plate reader assay; design: species or system HEK293T
[42] = test system: MCF7; experiment: Growth inhibition of human MCF7 cells measured after 48 hrs by sulforhodamine B assay; format: functional; procedure, shortened: as §1

Chain of Histone deacetylase 1 (Q13547 whole entry): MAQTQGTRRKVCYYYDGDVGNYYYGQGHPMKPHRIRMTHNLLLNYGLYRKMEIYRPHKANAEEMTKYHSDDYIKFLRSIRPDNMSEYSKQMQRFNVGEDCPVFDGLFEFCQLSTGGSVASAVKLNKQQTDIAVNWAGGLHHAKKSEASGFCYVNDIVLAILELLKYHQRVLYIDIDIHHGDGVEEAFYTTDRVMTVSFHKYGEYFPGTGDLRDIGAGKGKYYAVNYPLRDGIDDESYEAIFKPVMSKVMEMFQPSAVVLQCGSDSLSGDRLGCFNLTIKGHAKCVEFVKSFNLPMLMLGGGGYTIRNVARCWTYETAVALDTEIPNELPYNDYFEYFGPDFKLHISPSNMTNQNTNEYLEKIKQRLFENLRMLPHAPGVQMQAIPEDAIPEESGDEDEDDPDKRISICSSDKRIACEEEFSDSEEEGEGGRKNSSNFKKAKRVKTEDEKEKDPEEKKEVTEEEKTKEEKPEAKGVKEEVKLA

Compound: CC(C)C[C@H]1NC(=O)[C@H]2CSSCC/C=C/[C@H](CC(=O)N[C@H](C(C)C)C(=O)N2)OC(=O)CNC1=O
- GI50 [1]: 70 nM
- GI50 [2]: 33 nM
- GI50 [3]: 10 nM
- GI50 [4]: 43 nM
- GI50 [5]: 23 nM
- GI50 [6]: 57 nM
- GI50 [7]: 1100 nM
- GI50 [8]: 230 nM
- GI50 [9]: 23 nM
- GI50 [10]: 69 nM
- GI50 [11]: 30 nM
- GI50 [12]: 200 nM
- GI50 [13]: 68 nM
- GI50 [14]: 37 nM
- GI50 [15]: 280 nM
- GI50 [16]: 40 nM
- GI50 [17]: 39 nM
- GI50 [18]: 27 nM
- GI50 [19]: 270 nM
- GI50 [20]: 44 nM
- GI50 [21]: 33 nM
- GI50 [22]: 22 nM
- IC50 [23]: 8450 nM
- GI50 [24]: 10 nM
- GI50 [25]: 270 nM
- GI50 [26]: 590 nM
- GI50 [27]: 31 nM
- GI50 [28]: 87 nM
- GI50 [29]: 36 nM
- GI50 [30]: 69 nM
- GI50 [31]: 21 nM
- GI50 [32]: 59 nM
- GI50 [33]: 23 nM
- GI50 [34]: 42 nM
- GI50 [35]: 39 nM
- GI50 [36]: 240 nM
- GI50 [37]: 11 nM
- GI50 [38]: 39 nM
- GI50 [39]: 74 nM
- Ratio IC50 [40]: 8804
- IC50 [41]: 0.96 nM
- GI50 [42]: 52 nM

Compound: CC(C)[C@H]1NC(=O)C[C@H]2/C=C/CCSSC[C@@H](NC1=O)C(=O)N[C@@H](Cc1ccccc1)C(=O)NCC(=O)O2
- GI50 [1]: 690 nM
- GI50 [2]: 740 nM
- GI50 [3]: 1500 nM
- GI50 [4]: 1300 nM
- GI50 [5]: 160 nM
- GI50 [6]: 860 nM
- GI50 [7]: 1800 nM
- GI50 [8]: 2000 nM
- GI50 [9]: 1200 nM
- GI50 [10]: 1100 nM
- GI50 [11]: 540 nM
- GI50 [12]: 11000 nM
- GI50 [13]: 1800 nM
- GI50 [14]: 590 nM
- GI50 [15]: 1900 nM
- GI50 [16]: 1100 nM
- GI50 [17]: 1100 nM
- GI50 [18]: 1100 nM
- GI50 [19]: 2100 nM
- GI50 [20]: 500 nM
- GI50 [21]: 570 nM
- GI50 [22]: 250 nM
- IC50 [23]: 355 nM
- GI50 [24]: 200 nM
- GI50 [25]: 1900 nM
- GI50 [26]: 26000 nM
- GI50 [27]: 1400 nM
- GI50 [28]: 1900 nM
- GI50 [29]: 620 nM
- GI50 [30]: 1300 nM
- GI50 [31]: 290 nM
- GI50 [32]: 1200 nM
- GI50 [33]: 880 nM
- GI50 [34]: 1400 nM
- GI50 [35]: 1200 nM
- GI50 [36]: 1800 nM
- GI50 [37]: 220 nM
- GI50 [38]: 1100 nM
- GI50 [39]: 1500 nM
- Ratio IC50 [40]: 9
- IC50 [41]: 40.8 nM
- GI50 [42]: 1900 nM
